Measured values reported in ChEMBL document CHEMBL4017520, “Discovery, Structure-Activity Relationship, and Antiparkinsonian Effect of a Potent and Brain-Penetrant Chemical Series of Positive Allosteric Modulators of Metabotropic Glutamate Receptor 4” (J Med Chem, 2017).
Activity calls are given as the source filed them. The rule behind the calls is not given here.

Legend:
[1] = system: Rattus norvegicus; assay: Toxicity in 6-OHDA induced parkinsonian motor deficit Sprague-Dawley rat model assessed as induction of overacting rearing behavior up to 30 mg/kg, ip; format: organism-based; conditions: in vivo
[2] = system: Rattus norvegicus; assay: Protection against 6-OHDA induced parkinsonian motor deficit in Sprague-Dawley rat assessed as increase in rearing time at 30 mg/kg, ip after 28 days post surgery; format: functional, organism-based
Summary of the method: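 Adult male Sprague−Dawley rats with bilateral 6-OHDA striatal lesions given compound 30 mg/kg ip or vehicle at T0; spontaneous locomotor activity (active time, slow activity, rearing) counted in 5-min bins versus pre-surgery vehicle; n = 10.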

O/N=c1\cc(-c2cc3cccn3cn2)oc2ccc(OCCN3CCOCC3)cc12 [listing 1 of 2 here]
Activity [1]: Non-Toxic

O/N=c1\cc(-c2cc3cccn3cn2)oc2ccc(OCCN3CCOCC3)cc12 [listing 2 of 2 here]
Activity [2]: Active
